ABCB1 block: human ABCB1 inhibition, ABCG2 as counter-screen; P08183; CCRF-Adr cells, JC-1 efflux, flow cytometry; inhibition, % at 6.6 µM; 0.067% of 190,000 active; AID 1326; in the data active = inhibition above about 40%;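 note: higher value means more JC-1 retained so stronger ABCB1 efflux block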
Avidin bead fluor: compound fluoresces at 488/530 nm on avidin beads; compound fluorescence 488/530 nm, flow cytometry; stronger effect = higher value; fluorescence (KMESF) at 10 µM; 0.38% of 220,000 active; AID 1775; in the data active = fluorescence above about 47
ABCG2 block: human ABCG2 inhibition, ABCB1 as counter-screen; Q9UNQ0; IgMXP3 cells, JC-1 efflux, flow cytometry; inhibition, % at 6.6 µM; 0.1% of 190,000 active; AID 1325;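 active = inhibition above 80%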
Target sequence (Q9UNQ0 whole entry, looked up): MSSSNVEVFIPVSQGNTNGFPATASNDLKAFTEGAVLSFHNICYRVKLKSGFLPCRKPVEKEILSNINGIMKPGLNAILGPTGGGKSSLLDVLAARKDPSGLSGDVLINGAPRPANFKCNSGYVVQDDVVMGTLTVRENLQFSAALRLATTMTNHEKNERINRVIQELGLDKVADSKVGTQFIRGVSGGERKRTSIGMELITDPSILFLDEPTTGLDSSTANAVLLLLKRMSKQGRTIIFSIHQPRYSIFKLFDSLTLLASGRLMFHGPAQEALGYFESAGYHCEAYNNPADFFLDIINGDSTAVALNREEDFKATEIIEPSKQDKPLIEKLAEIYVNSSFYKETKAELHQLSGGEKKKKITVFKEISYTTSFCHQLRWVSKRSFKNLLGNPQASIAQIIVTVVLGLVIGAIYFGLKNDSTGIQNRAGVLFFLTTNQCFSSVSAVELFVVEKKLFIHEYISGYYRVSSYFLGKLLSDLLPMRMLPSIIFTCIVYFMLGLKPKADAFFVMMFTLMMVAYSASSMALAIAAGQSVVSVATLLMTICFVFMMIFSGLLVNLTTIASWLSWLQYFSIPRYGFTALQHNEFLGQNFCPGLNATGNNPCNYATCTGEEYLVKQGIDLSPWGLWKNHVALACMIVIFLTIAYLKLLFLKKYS
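Test system: IgMXP3 cells (ABCG2) mixed with DDAO far-red-labelled CCRF-Adr cells (ABCB1). Reagent: JC-1 transporter substrate. Compound dosing: single test compound dose, 6.6 µM final. Times: 10 min compound exposure, 25 °C. Detection: flow cytometry of retained JC-1 fluorescence. Read-out basis: efflux inhibition in percent versus controls. Controls: nicardipine and DMSO wells.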
L major viab: reduces viability of Leishmania major promastigotes; resazurin fluorescence viability; 9% of 200,000 active; inhibition, % at 10 µM;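 note: promastigotes grown with compound for 44 hours at 28 °C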
GSH bead fluor: compound fluoresces at 488/530 nm on GSH beads | fluorescence (KMESF) at 10 µM | 0.25% of 190,000 active | GSH beads flow cytometry, compound fluorescence 488/530 nm; stronger effect = higher value; in the data active = fluorescence above about 89;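 note: glutathione beads carrying GST-tagged Bcl family fusion proteins plus one bare bead set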
PKD1 inh: inhibitors of human PKD1 kinase; 0.056% of 200,000 active; PKD1 kinase fluorescence polarization assay; inhibition, % (concentration not given with the values); AID 797
Lmaj promast 1uM: inhibitors of Leishmania major promastigote growth, repeat at 1 uM | L. major promastigote growth, resazurin fluorescence, 48 h | inhibition, % at 1 µM | shares compounds with L major viab | 13% of 1,100 active;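 active = inhibition above about 50% in both repeat tests, limit read from the data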
Numbers stand for hits; - = inactive; ? = inconclusive; . = not tested or not shown. The sample as a whole holds a higher share of hits than the screen did. Cut-off read from the data, not from the text of the source, unless noted: active = inhibition above about 50%; inactive = the rest.

SMILES | ABCB1 block | Avidin bead fluor | ABCG2 block | L major viab | GSH bead fluor | PKD1 inh | Lmaj promast 1uM
COc1ccc(S(=O)(=O)N2CCC(C(=O)NCC3CCCO3)CC2)cc1 (stereo not given) | - | - | - | - | - | - | .
CCN1C(=O)/C(=C/C=C2/SCCN2C)SC1=S | - | - | - | - | - | - | .
COc1cc(/C=N/NC(=O)c2cc(-c3cccn3C)n[nH]2)cc(OC)c1OC | - | - | - | - | - | - | .
Cc1ccc(C(O)(COC(=O)C(C)C)COC(=O)C(C)C)c(O)c1 | - | - | - | 60 | - | - | -
CCOC(=O)C1CCCN(C(=O)CN2C(=O)c3ccccc3C2=O)C1 (stereo not given) | - | - | - | - | - | - | .
CCOC(=O)N1CCN(C(=O)c2ccc(N3CCCC3=O)cc2)CC1 | - | - | - | - | - | - | .
CCN(CC)S(=O)(=O)c1cc(C(=O)OCC(=O)Nc2ccc(-c3nc4ccc(C)cc4s3)cc2)ccc1F | - | - | - | - | - | - | .
CCOc1ccc(Cn2c3ccc(OC)cc3c3nc4ccccc4nc32)cc1 | - | - | - | 54 | - | - | -
CC(C)CCN(C)c1ccc(/C=N/n2cnnc2)cc1 | - | - | - | 82.0 | - | - | -
Cn1c(=O)[nH]c2ccc([N+](=O)[O-])nc21 | - | - | - | - | - | - | .
CCc1nc(NCCCn2ccnc2)c2oc3ccccc3c2n1 | - | - | - | - | - | - | .
Cn1nc(C(F)(F)F)c2cc(NC(=O)OCc3ccc(C(C)(C)C)cc3)sc21 | - | - | - | 97 | - | - | -
CC(C)Cn1c(N)c(C(=O)CSc2ccccc2)c(=O)n(C)c1=O | - | - | - | 51 | - | - | -
Cc1ccc(NC(=O)/C(C#N)=C/c2cc(C)n(-c3ccc(N4CCOCC4)c([N+](=O)[O-])c3)c2C)c(C)c1 | - | - | - | - | - | - | .
CCc1nc2ccccc2c2nc3ccccc3n12 | - | - | - | 87 | - | - | -
C=CCNc1cnn(CC(C)=O)c(=O)c1Br | - | - | - | - | - | - | .
Cc1noc2ncnc(Sc3ccc(Br)cc3)c12 | - | - | - | 67 | - | - | -
Cc1cc(C)c(S(=O)(=O)c2c(C)cccc2C)c(OCC(C)C)n1 | - | - | - | 96 | - | - | ?
CNC(=O)c1ncoc1-c1ccc(Cl)cc1 | . | - | . | . | . | . | .
Cc1ccc(OCC(O)CN2CCN(CC(O)COc3ccc(C)cc3)CC2)cc1 (stereo not given) | - | - | - | 57.0 | - | - | -
CS(=O)(=O)c1cnc(-c2ccccc2)nc1-c1ccccc1Cl | - | - | - | - | - | - | .
O=C(Cn1ccc([N+](=O)[O-])n1)Nc1nccs1 | - | - | - | 77 | - | - | -
Fc1cccc(NC(=S)NCc2ccc(Cl)cc2)c1 | - | - | - | 70 | - | - | -
O=C(O)c1ccc(N=NN2CCCCCC2)cc1 | - | - | - | 59 | - | - | -
O=C(NC1CC1)C1CCN(C2CCN(C(=O)CSc3ccccc3)CC2)CC1 | . | - | . | . | . | . | .
SMILES | ABCB1 block | Avidin bead fluor | ABCG2 block | L major viab | GSH bead fluor | PKD1 inh | Lmaj promast 1uM
CC(C)(C)c1ccc(-n2nc(C#N)c(Cl)cc2=O)cc1 | - | - | - | 101 | - | - | 92
Cc1nc(S/C(=C/c2ccc(OCc3ccc(C(=O)O)cc3)cc2)C(=O)O)n[nH]1 | - | - | - | - | - | - | .
O=S(=O)(NC(=NCCc1ccc(Cl)cc1)c1ccccc1Cl)c1cccs1 | - | - | - | 100 | - | - | -
Cc1ccc(/C=C(\NC(=O)c2ccccc2)C(=O)OCc2ccccc2)cc1 | . | - | - | 63 | - | - | -
Cc1ccc(S(=O)(=O)c2ccc(C)cc2)cc1 | - | - | - | - | - | - | .
CCOC(=O)c1c(NC(=O)Cn2cnc([N+](=O)[O-])n2)sc(C)c1C | - | . | - | 52.5 | - | - | -
Cc1ccc(O)c(-c2cc(-c3ccccc3C)[nH]n2)c1 | - | - | - | 55 | - | - | -
CCOC(=O)N1CCC(N(CCN(C)C)C(=S)Nc2cccc(SC)c2)CC1 | - | - | - | - | - | - | .
CCc1nnc(NC(=O)C2Cc3ccccc3CN2S(=O)(=O)c2ccc(C)cc2)s1 (stereo not given) | - | - | - | - | - | - | .
CCSC1=N/C(=C\c2ccc(C)s2)C(=O)S1 | . | - | - | 83 | - | - | -
COc1c2ccccc2c(OC)c2ccccc12 | - | - | - | - | - | - | .
COc1ccccc1NC(=O)COc1ccc(Br)cc1CO | - | - | - | - | - | - | .
Cc1ccc(N/N=C/c2c(O)cc(C)oc2=O)cc1 | - | - | - | 87 | - | - | -
CCCCN=Cc1c(C)[nH]n(-c2ccccc2)c1=S | - | - | - | - | - | - | .
CCOCC(=O)Nc1nc2ccc(OC)cc2s1 | - | - | - | - | - | - | .
Cc1ccc(OCc2ccc(C(=O)NN)o2)c([N+](=O)[O-])c1 | . | - | . | . | . | . | .
NC(=O)c1snnc1-c1ccccc1 | . | - | . | . | . | . | .
Cc1nc2ccc(Cl)cc2c(-c2ccccc2F)c1CC(=O)O | - | - | - | 62 | - | - | -
Cc1nn(Cc2c(Cl)cccc2Cl)c(C)c1NC(=O)c1sc2ccccc2c1Cl | - | - | - | - | - | - | .
O=C1CSC(c2cccs2)N1c1ccccc1 (stereo not given) | - | - | - | - | - | - | .
Cc1ccc(NC(=O)Nc2sc(=S)n(C)c2C)cc1 | - | - | - | 59 | - | - | -
CCn1cc(CNCc2cn(C)nc2-c2ccc(C3CCCCC3)cc2)cn1 | - | - | - | 95 | - | - | -
COc1ccc(NC(=O)Cn2cnc3ccccc3c2=O)cc1OC | - | - | - | - | - | - | .
O=C(Nc1ccc(F)cc1F)N1CCCCC1c1cccnc1 (stereo not given) | - | - | - | 73 | - | - | -
O=C(O)CC(NC(=S)NCc1ccccc1)C(=O)O (stereo not given) | - | - | - | 80 | - | - | -
SMILES | ABCB1 block | Avidin bead fluor | ABCG2 block | L major viab | GSH bead fluor | PKD1 inh | Lmaj promast 1uM
COc1ccc2nc(NC(=O)CCc3cc(OC)c(OC)c(OC)c3)sc2c1 | - | - | - | - | - | - | .
COc1ccc(C(=O)N2CCC(O)(c3ccc(Cl)cc3)CC2)cc1OC | . | - | . | . | . | . | .
CN1CCN(S(=O)(=O)c2ccc(NC(=S)NC(=O)c3ccc(Cl)cc3)cc2)CC1 | - | - | - | 85 | - | - | -
Nc1c(C(=O)NCCN2CCOCC2)c2nc3ccccc3nc2n1CCc1ccccc1F | - | - | - | 65 | - | - | -
N#Cc1c(NC(=O)C2CC(c3c(F)cccc3Cl)=NO2)sc2c1CCC2 (stereo not given) | . | - | - | 64 | - | - | -
c1cc2c(cc1C1CCCCC1)c1c3n2CCN=C3CCC1 | - | - | - | 100.5 | - | - | -
CC(C)(O)C#Cc1ccc(C(=O)NC(CCCNC(N)=O)C(=O)O)s1 (stereo not given) | - | - | - | - | - | - | .
